# Tests used:
# Escherichia coli [1] = experiment: Minimum inhibitory concentration against Escherichia coli DC2 (inoculum, 10e4 cfu per spot); assay type: functional
# Summary of the method: (§1)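 MIC in µg/mL, determined in Jewell and Permain growth medium with spot inoculation at 10^4 cfu per spot. P99 is described as a constitutive type I lactamase producer.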
# Escherichia coli [2] = experiment: Minimum inhibitory concentration against Escherichia coli DCO (inoculum, 10e4 cfu per spot); assay type: functional; summary of the method: as §1
# Escherichia coli [3] = experiment: Minimum inhibitory concentration against Escherichia coli A8 (inoculum, 10e5 cfu per spot); assay type: functional
# Summary of the method: (§2)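 MIC in µg/mL, determined in Jewell and Permain growth medium with spot inoculation at 10^5 cfu per spot.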
# Enterobacter cloacae [4] = experiment: Minimum inhibitory concentration against Enterobacter cloacae A13 (inoculum, 10e5 cfu per spot); assay type: functional; summary of the method: as §2
# Enterobacter cloacae [5] = experiment: Minimum inhibitory concentration against Enterobacter cloacae P99 (inoculum, 10e4 cfu per spot); assay type: functional; summary of the method: as §1
# Klebsiella aerogenes [6] = experiment: Minimum inhibitory concentration against Klebsiella aerogenes X5L (inoculum, 10e4 cfu per spot); assay type: functional; summary of the method: as §1
# Klebsiella aerogenes [7] = experiment: Minimum inhibitory concentration against Klebsiella aerogenes X6 (inoculum, 10e4 cfu per spot); assay type: functional; summary of the method: as §1
# Klebsiella pneumoniae = experiment: Minimum inhibitory concentration against Klebsiella pneumoniae A24 (inoculum, 10e5 cfu per spot); assay type: functional; summary of the method: as §2
# Proteus mirabilis [8] = experiment: Minimum inhibitory concentration against Proteus mirabilis A18 (inoculum, 10e5 cfu per spot); assay type: functional; summary of the method: as §2
# Pseudomonas aeruginosa = experiment: Minimum inhibitory concentration against Pseudomonas aeruginosa A21 (inoculum, 10e5 cfu per spot); assay type: functional; summary of the method: as §2
# Staphylococcus aureus [9] = experiment: Minimum inhibitory concentration against Staphylococcus aureus A4 (inoculum, 10e5 cfu per spot); assay type: functional; summary of the method: as §2
# Staphylococcus aureus [10] = experiment: Minimum inhibitory concentration against Staphylococcus aureus A6 (inoculum, 10e5 cfu per spot); assay type: functional; summary of the method: as §2
# Streptococcus pyogenes = experiment: Minimum inhibitory concentration against Streptococcus pyogenes (inoculum, 10e5 cfu per spot) A1; assay type: functional; summary of the method: as §2
# Serratia marcescens = experiment: Minimum inhibitory concentration against Serratia marcescens A16 (inoculum, 10e5 cfu per spot); assay type: functional; summary of the method: as §2
# Enterobacter cloacae [11] = experiment: Minimum inhibitory concentration against Enterobacter cloacae P99 (inoculum, 10e4 cfu per spot)(type I lactamase producer); assay type: functional; summary of the method: as §1
# Escherichia coli [12] = experiment: Minimum inhibitory concentration against Escherichia coli X4 (inoculum, 10e4 cfu per spot)
# Proteus vulgaris = experiment: Minimum inhibitory concentration against Proteus vulgaris Pv9 (inoculum, 10e5 cfu per spot)
# Escherichia coli [13] = experiment: Minimum inhibitory concentration against Escherichia coli TEM X3 (inoculum, 10e4 cfu per spot)(TEM I type lactamase producer)
# Proteus mirabilis [14] = experiment: Minimum inhibitory concentration against Proteus mirabilis A18(inoculum, 10e5 cfu per spot); assay type: functional; summary of the method: as §2
SMILES,MIC (Escherichia coli [1]) [µg/mL],MIC (Escherichia coli [2]) [µg/mL],MIC (Escherichia coli [3]) [µg/mL],MIC (Enterobacter cloacae [4]) [µg/mL],MIC (Enterobacter cloacae [5]) [µg/mL],MIC (Klebsiella aerogenes [6]) [µg/mL],MIC (Klebsiella aerogenes [7]) [µg/mL],MIC (Klebsiella pneumoniae) [µg/mL],MIC (Proteus mirabilis [8]) [µg/mL],MIC (Pseudomonas aeruginosa) [µg/mL],MIC (Staphylococcus aureus [9]) [µg/mL],MIC (Staphylococcus aureus [10]) [µg/mL],MIC (Streptococcus pyogenes) [µg/mL],MIC (Serratia marcescens) [µg/mL],MIC (Enterobacter cloacae [11]) [µg/mL],MIC (Escherichia coli [12]) [µg/mL],MIC (Proteus vulgaris) [µg/mL],MIC (Escherichia coli [13]) [µg/mL],MIC (Proteus mirabilis [14]) [µg/mL]
Cn1nnnc1SCC1=C(C(=O)OC(c2ccccc2)c2ccccc2)N2C(=O)[C@@H](Nc3nc4ccccc4[nH]3)C2SC1 (some centres undefined),0.016,0.5,0.5,> 128,0.5,128,2,0.5,0.25,> 128,128,4,0.5,64,64,0.5,8,4,–
Cc1nnc(SCC2=C(C(=O)OC(C)(C)C)N3C(=O)[C@@H](NC4=NCCN4)C3SC2)s1 (some centres undefined),1,8,4,64,8,16,8,4,> 256,> 256,> 256,> 256,16,64,16,4,64,8,–
CC1=C(C(=O)OC(c2ccccc2)c2ccccc2)N2C(=O)[C@@H](NC3=NC(C)C(C)N3)C2SC1 (some centres undefined),4,4,32,32,4,32,16,16,> 256,> 256,> 256,> 256,> 256,> 256,4,4,> 256,4,–
CC1=C(C(=O)OC(c2ccccc2)c2ccccc2)N2C(=O)[C@@H](NC3=NC(c4ccc(O)c(O)c4)CN3)C2SC1 (some centres undefined),2,4,4,> 256,2,8,4,> 256,> 256,> 256,> 256,> 256,> 256,> 256,4,2,> 256,2,–
CC(=O)OCC1=C(C(=O)OC(c2ccccc2)c2ccccc2)N2C(=O)[C@@H](Nc3nc4c(O)cccc4[nH]3)C2SC1 (some centres undefined),0.12,0.5,1,> 256,1,256,1,8,16,> 256,32,2,2,256,> 256,0.5,128,32,–
Cn1nnnc1SCC1=C(C(=O)OC(c2ccccc2)c2ccccc2)N2C(=O)[C@@H](Nc3nc4cc(O)ccc4[nH]3)C2SC1 (some centres undefined),< 0.03,0.12,0.25,> 256,0.25,64,0.25,4,0.5,> 256,16,2,0.5,64,32,0.12,16,1,–
CC1=C(C(=O)OC(c2ccccc2)c2ccccc2)N2C(=O)[C@@H](NC3=NCCN3)C2SC1 (some centres undefined),2,4,2,4,2,4,4,4,256,> 256,> 256,> 256,128,> 256,4,2,> 256,2,–
CC1(C)S[C@@H]2[C@H](/N=C/N3CCCCCC3)C(=O)N2[C@H]1C(=O)O [AMDINOCILLIN],0.004,0.03,0.06,0.25,0.03,4,0.12,0.03,32,> 256,> 256,16,16,128,0.06,0.03,64,1,–
CO/N=C(\C(=O)N[C@@H]1C(=O)N2C(C(=O)O)=C(COC(C)=O)CS[C@H]12)c1csc(N)n1 [CEFOTAXIME],0.002,0.03,0.25,256,0.03,4,0.06,0.06,0.06,128,32,4,0.03,0.25,32,0.06,0.5,0.06,–

# Next, values leading:
MIC (Escherichia coli [1]) [µg/mL],MIC (Escherichia coli [2]) [µg/mL],MIC (Escherichia coli [3]) [µg/mL],MIC (Enterobacter cloacae [4]) [µg/mL],MIC (Enterobacter cloacae [5]) [µg/mL],MIC (Klebsiella aerogenes [6]) [µg/mL],MIC (Klebsiella aerogenes [7]) [µg/mL],MIC (Klebsiella pneumoniae) [µg/mL],MIC (Proteus mirabilis [8]) [µg/mL],MIC (Pseudomonas aeruginosa) [µg/mL],MIC (Staphylococcus aureus [9]) [µg/mL],MIC (Staphylococcus aureus [10]) [µg/mL],MIC (Streptococcus pyogenes) [µg/mL],MIC (Serratia marcescens) [µg/mL],MIC (Enterobacter cloacae [11]) [µg/mL],MIC (Escherichia coli [12]) [µg/mL],MIC (Proteus vulgaris) [µg/mL],MIC (Escherichia coli [13]) [µg/mL],MIC (Proteus mirabilis [14]) [µg/mL],SMILES
< 0.03,0.5,0.5,> 256,1,128,0.5,0.5,64,> 256,256,1,0.5,64,256,0.25,> 256,4,–,CC(=O)OCC1=C(C(=O)OC(c2ccccc2)c2ccccc2)N2C(=O)[C@@H](Nc3nc4cc(CC#N)ccc4[nH]3)C2SC1 (some centres undefined)
0.03,0.06,0.25,256,0.06,8,0.12,0.5,32,> 256,32,2,1,256,32,0.06,128,1,–,CC(=O)OCC1=C(C(=O)OC(C)(C)C)N2C(=O)[C@@H](Nc3nc4cc(N)ccc4[nH]3)C2SC1 (some centres undefined)
0.5,0.5,2,256,1,256,1,2,32,> 256,64,2,4,> 256,> 256,0.5,> 256,4,–,CC(=O)OCC1=C(C(=O)OC(C)(C)C)N2C(=O)[C@@H](Nc3nc4ccc[nH]c-4n3)C2SC1 (some centres undefined)
< 0.03,0.5,2,≥ 128,2,≥ 128,2,1,–,≥ 128,8,2,2,64,≥ 128,0.25,64,2,4,CC(=O)OCC1=C(C(=O)OC(c2ccccc2)c2ccccc2)N2C(=O)[C@@H](Nc3nc4ccccc4[nH]3)C2SC1 (some centres undefined)

# Source: ChEMBL document CHEMBL1125626, “Synthesis and structure-activity relationship of new cephalosporins with amino heterocycles at C-7. Dependence of the antibacterial spectrum and beta-lactamase stability on the pKa of the C-7 heterocycle” (1991)
